Experimental findings from ChEMBL document CHEMBL3351971 (Bioorg Med Chem, 2014) are described below.

≈ marks a conversion by molar mass, not a printed value. Calls of active or inactive are those of the source. The rule behind the calls is not given here. Bounds are passed on as bounds.

Data set [1] has as its system Leishmania infantum. Put plainly: Antileishmanial activity against intracellular Leishmania infantum chagasi MHOM/BR/00/1669 amastigotes infected in mouse RAW264.7 cells assessed as inhibition of parasite growth after 48 hrs. The class given is functional, organism-based. To be noted: chagasi MHOM/BR/00/1669, RAW264.7, 48 h. Put shortly: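 RAW 264.7 macrophages (4×10^5/well, RPMI-1640 + 10% FBS) adhered for 24 h, then infected with promastigotes at 1:10 for 2 h. Non-adherent parasites rinsed off and cells held 72 h. Compounds added from ethanol stocks in six two-fold dilutions for 48 h at 37 °C, 5% CO2. Amastigotes detected by cell ELISA (saponin permeabilization, rabbit anti-Leishmania serum 1:500, peroxidase anti-rabbit, OPD, 492 nm).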

A short description of data set [2]: Cytotoxicity against mouse RAW264.7 cells assessed as cell survival at 100 ug/ml after 48 hrs by MTT assay. Type of data set: cell-based. To be noted: read-out: Survival. Put shortly: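 RAW 264.7 cells were seeded at 4×10^4/well. Compounds were dissolved at 0.2% in ethanol and diluted in M199 medium, highest concentration 100 µg/mL. Cells were exposed for 48 h at 37 °C in humidified 5% CO2, with […] vehicle controls. Viability was read by MTT.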
(Formazan colour is commonly taken as a measure of viable cells.)

In data set [3] the test system is Leishmania infantum. As to the kind of experiment: Antileishmanial activity against intracellular Leishmania infantum chagasi MHOM/BR/00/1669 amastigotes infected in BALB/c mouse assessed as inhibition of parasite growth in spleen at 100 mg/kg, ip once daily treated after 30 days post infection for 30 days. Type of data set: functional, organism-based. Also on record: dose 100 mg/kg. Put shortly:
(§1)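 Male BALB/c mice, 21 days old, infected IP with 1×10^7 Ficoll-purified metacyclic promastigotes; infection confirmed by liver and spleen imprints at 35 days. Compounds given IP at 100 mg/kg once daily for 30 days, 0.5 mL injected, n = 5 per group. Controls were Glucantime (80 mg/Kg intramuscular) and water. Liver and spleen collected afterwards; amastigotes detected qualitatively by anti-Leishmania immunohistochemistry with DAB.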

Data set [4] concerns Leishmania infantum. Put plainly: Antileishmanial activity against axenically cultured Leishmania infantum chagasi MHOM/BR/00/1669 promastigotes assessed as inhibition of parasite growth after 24 hrs. As to conditions: chagasi MHOM/BR/00/1669, 24 h.
Data set [5] relates to Leishmania infantum. As to the kind of experiment: Antileishmanial activity against intracellular Leishmania infantum chagasi MHOM/BR/00/1669 amastigotes infected in BALB/c mouse assessed as inhibition of parasite growth in liver at 100 mg/kg, ip once daily treated after 30 days post infection for 30 days. The class given is functional, organism-based. Also on record: dose 100 mg/kg. Put shortly: as §1

As usually defined, the EC50 is the concentration at which the effect is half-maximal. Turning to `C[C@@H]1[C@H](O)[C@@H](C)/C=C/C=C/C=C/C=C/C=C/C=C/C=C/[C@H](O[C@@H]2O[C@H](C)[C@@H](O)[C@H](N)[C@@H]2O)C[C@@H]2O[C@](O)(C[C@@H](O)C[C@@H](O)[C@H](O)CC[C@@H](O)C[C@@H](O)CC(=O)O[C@H]1C)C[C@H](O)[C@H]2C(=O)O` [AMPHOTERICIN B], the EC50 with Leishmania infantum [1] is 20.4 µg/mL (≈ 22.1 µM). The viability at 48 h, 100 ug/ml in data set [2] is 98.5%.

Take MEGLUMINE ANTIMONATE: in the data set with Leishmania infantum [3], the outcome was inactive.

Turning to `CC(=O)Oc1cc(C)ccc1C(C)C`, the EC50 with Leishmania infantum [1] came out at 10.9 µg/mL (≈ 57 µM); in the data set with Leishmania infantum [4], 9.07 µg/mL (≈ 47.2 µM). In addition, in the data set with Leishmania infantum [3], the result was inactive. Moreover, the result with Leishmania infantum [5] was Active. The viability at 48 h, 100 ug/ml in data set [2] is over 100%.

With `C=CCc1ccc(O)c(OC)c1` [EUGENOL], the EC50 with Leishmania infantum [1] was found to be 20.8 µg/mL (≈ 127 µM); in the data set on Leishmania infantum [4], 56.1 µg/mL (≈ 342 µM). Also, the viability at 48 h, 100 ug/ml in data set [2] came to 29%.

`Cc1ccc(C(C)C)c(O)c1` [THYMOL]: in the data set with Leishmania infantum [1], the EC50 worked out at 23.9 µg/mL (≈ 159 µM). The viability at 48 h, 100 ug/ml in data set [2] stood at 36.5%.

For `Cc1ccc(C(C)C)c(OC(=O)c2ccccc2)c1`, the half-maximal effective concentration (EC50) stood at 15.1 µg/mL (≈ 59.3 µM) in the data set on Leishmania infantum [1] and 8.67 µg/mL (≈ 34.1 µM) in the data set on Leishmania infantum [4]. For the same molecule, the result in the data set with Leishmania infantum [3] and in the data set with Leishmania infantum [5] was Active. Besides, in data set [2], the viability at 48 h, 100 ug/ml came to 63.6%.

In the case of `C=CCc1ccc(OC(C)=O)c(OC)c1` [EUGENYL ACETATE], the 50% effective concentration (EC50) in the data set on Leishmania infantum [1] is 18.5 µg/mL; with Leishmania infantum [4] it was 23.2 µg/mL. The outcome in the data set with Leishmania infantum [3] and in the data set on Leishmania infantum [5] was Active. Besides, the viability at 48 h, 100 ug/ml in data set [2] is over 100%.

With `C=CCc1ccc(OC(=O)c2ccccc2)c(OC)c1` [EUGENYL BENZOAT], the EC50 in the data set with Leishmania infantum [1] was found to be 14.9 µg/mL (≈ 55.6 µM); with Leishmania infantum [4], 10.6 µg/mL (≈ 39.4 µM). Moreover, the result in the data set on Leishmania infantum [3] and in the data set on Leishmania infantum [5] was Active. Further, the viability at 48 h, 100 ug/ml in data set [2] is 97.7%.

As to `N=C(N)c1ccc(OCCCCCOc2ccc(C(=N)N)cc2)cc1` [PENTAMIDINE], in the data set on Leishmania infantum [4], the EC50 was 5.3 µg/mL (≈ 15.6 µM). In addition, in data set [2], the viability at 48 h, 100 ug/ml is 85.6%.
